PubChem BioAssay
Values joined by “and” are separate entries in the source; they are usually repeats but may differ in a detail not shown here. Identical values can stand only once. Active and inactive are the calls of the source.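 The calls were made as follows, unless noted: active = viability at or below 30% in both replicate assays; inconclusive = viability at or below 30% in just one of the two assays; inactive = the rest.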

Tests used:
[1] = reducers of endogenous Her2 protein level, primary screen, SKBR3 breast tumor cells, AlphaScreen, ATP viability (AID 461;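 active = Her2 level under about 52% in both replicate screens, with viability over 70% of control, limit read from the data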;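 as to Her2 level: lower value means less Her2 protein in the cells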;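 as to viability: percent of carrier control wells set as 100% viability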); conditions: 18-24 h, measured here: SKBR3 viability, ATP luminescence, at 10 µM
[2] = target: Receptor tyrosine-protein kinase erbB-2 (Homo sapiens) (UniProt P04626); experiment: as above; conditions: 18-24 h, at 10 µM, stronger effect = lower value
[3] = SK-BR-3 cell growth inhibitors, pilot screen, 24 h, human (AID 572;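 active = viability at or below 10% of carrier control in both of two separate runs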;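 also: compound exposure lasted between 18 and 24 h rather than exactly 24 h; 100% = carrier-treated control wells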); conditions: SK-BR-3 viability, CellTiter-Glo luminescence, at 10 µM, stronger effect = lower value
[4] = HUVEC growth inhibition – cell-based, human, primary screen (AID 575); conditions: HUVEC proliferation, CellTiter-Glo luminescence, 72 h; at 10 µM; stronger effect = lower value;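 also: 100% = median of untreated cell wells with 0.1% DMSO on each plate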
Procedure, shortened: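 Test system – primary HUVEC, no more than 12 passages · Dosing – one dose, 10 µM final, 0.1% DMSO · Times – 72 h treatment at 37 °C · Measured by – ATP-based CellTiter-Glo luminescent read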

[5] = growth inhibitors of H69AR lung tumor, primary screen, human, duplicate replicates (AID 580;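 active = viability at or under a set limit in both replicates, limit being median viability minus 3 SD, cut at about 48% in these data, passing the limit was not always enough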;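 also: 100% = mean luminescence of untreated wells and 0% = no signal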); conditions: H69AR lung tumor cells viability, ATP luminescence, 72 h; at 10 µM; stronger effect = lower value
[6] = reversal of MRP1-mediated doxorubicin resistance, pilot screen, H69AR cells, doxorubicin co-treatment (AID 601;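 active = viability loss from added drug above about 55%, and viability with drug at most 40%, in both replicates, limit read from the data, passing the limit was not always enough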); conditions: CellTiter-Glo, 72 h, at 10 µM; for differential viability (reversal): stronger effect = higher value
[7] = 384-well plate pilot, post-Golgi transport modulator project, inhibition of yeast transport mutant growth (AID 636; in the data active = inhibition above about 31%); conditions: absorbance 615 nm, about 18 h, stronger effect = higher value
[8] = growth suppression of yeast trafficking mutant, preliminary HTS, modulators of trafficking downstream of Golgi apparatus project, 1536-format plate, OD 615 nm (AID 637; in the data active = inhibition above about 30%); conditions: yeast transport mutant growth, absorbance 615 nm, 18 h; stronger effect = higher value
[9] = H69AR cells + 2 uM doxorubicin, measured here: viability with 2 uM doxorubicin, stronger effect = lower value
[10] = H69AR cells, compound alone cytotoxicity

Receptor tyrosine-protein kinase erbB-2 (Homo sapiens), sequence (P04626 whole entry, looked up): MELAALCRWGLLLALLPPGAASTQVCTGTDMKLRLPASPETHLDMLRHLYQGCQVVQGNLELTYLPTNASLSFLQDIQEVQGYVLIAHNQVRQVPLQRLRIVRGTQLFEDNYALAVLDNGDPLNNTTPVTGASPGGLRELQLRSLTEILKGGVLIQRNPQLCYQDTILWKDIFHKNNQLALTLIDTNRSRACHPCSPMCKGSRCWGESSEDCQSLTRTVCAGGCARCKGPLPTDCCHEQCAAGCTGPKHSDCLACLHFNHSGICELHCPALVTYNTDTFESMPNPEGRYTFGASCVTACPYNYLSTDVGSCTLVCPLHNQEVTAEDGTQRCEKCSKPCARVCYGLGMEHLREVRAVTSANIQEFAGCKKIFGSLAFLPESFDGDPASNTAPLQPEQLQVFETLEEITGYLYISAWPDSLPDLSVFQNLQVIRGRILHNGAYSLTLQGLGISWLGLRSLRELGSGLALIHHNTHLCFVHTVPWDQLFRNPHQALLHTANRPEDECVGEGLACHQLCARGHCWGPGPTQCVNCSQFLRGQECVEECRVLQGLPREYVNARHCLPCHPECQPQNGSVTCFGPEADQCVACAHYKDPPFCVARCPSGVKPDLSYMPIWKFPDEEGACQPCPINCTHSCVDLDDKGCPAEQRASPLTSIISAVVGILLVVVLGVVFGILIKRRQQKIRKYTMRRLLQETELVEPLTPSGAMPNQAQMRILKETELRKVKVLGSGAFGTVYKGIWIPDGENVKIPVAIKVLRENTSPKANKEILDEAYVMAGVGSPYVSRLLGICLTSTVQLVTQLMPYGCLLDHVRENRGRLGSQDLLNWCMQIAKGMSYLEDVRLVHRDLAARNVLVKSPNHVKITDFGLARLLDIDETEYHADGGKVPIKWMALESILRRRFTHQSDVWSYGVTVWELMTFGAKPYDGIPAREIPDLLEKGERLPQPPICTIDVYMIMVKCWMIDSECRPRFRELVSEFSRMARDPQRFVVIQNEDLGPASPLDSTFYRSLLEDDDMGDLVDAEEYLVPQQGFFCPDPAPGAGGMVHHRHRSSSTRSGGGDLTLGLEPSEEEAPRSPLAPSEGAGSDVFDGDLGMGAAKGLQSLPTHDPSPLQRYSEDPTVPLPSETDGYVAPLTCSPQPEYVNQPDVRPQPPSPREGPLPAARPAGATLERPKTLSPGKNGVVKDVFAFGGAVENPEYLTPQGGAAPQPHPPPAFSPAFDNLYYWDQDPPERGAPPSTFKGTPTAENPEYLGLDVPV

Row | SMILES | viability [1] [%] | Her2 level [2] | viability [3] | viability [4] | viability [5] | differential viability (reversal) ([6]; H69AR cells + 2 uM doxorubicin) | viability [6, 9] | viability [6, 10] | inhibition [7] | inhibition [8]
1 | CC(=O)Nc1ccc(S(=O)(=O)n2nc(C)cc2C)cc1 | 105 | 106% (inactive) | 105% (inactive) | 111% (inactive) | 105% (inactive) | 5.88% (inactive) | 98.9% | 105% | -6.45% (inactive) | 10.3% (inactive)
2 | CCOC(=O)c1c(C)c(C(=O)NCC2CCCO2)c(C)n1C (stereo not given) | 100 | 82.5% (inactive) | 100% (inactive) | 83.5% (inactive) | 92.2% (inactive) | 11.9% (inactive) | 80.3% | 92.2% | -1.71% (inactive) | 1.59% (inactive)
3 | O=C(Nc1ccc(N2CCCCC2)cc1)c1ccc(F)cc1 | 84 | 106% (inactive) | 84% (inactive) | 80% (inactive) | 83.1% (inactive) | 4.35% (inactive) | 78.8% | 83.1% | 1.79% (inactive) | -0.5% (inactive)
4 | CC(NC(=O)C1CCCN(S(=O)(=O)c2cccs2)C1)c1ccccc1 (stereo not given) | 95 | 80.5% (inactive) | 95% (inactive) | 104% (inactive) | 89.7% (inactive) | 1.41% (inactive) | 88.2% | 89.7% | 1.03% (inactive) | 1.17% (inactive)
5 | Cc1ccc(-c2[nH]nc3c2C(c2ccc(OC(=O)N4CCOCC4)cc2)C(C#N)=C(N)O3)cc1 (stereo not given) | 89 | 93% (inactive) | 89% (inactive) | 106% (inactive) | 85.5% (inactive) | -10.4% (inactive) | 96% | 85.5% | -5.26% (inactive) | -11.4% (inactive)
6 | Nc1cc(CN2C(=O)c3ccccc3C2=O)cc(Cl)c1O | 102 | 91.5% (inactive) | 102% (inactive) | 75.1% (inactive) | 108% (inactive) | 29% (inactive) | 79.2% | 108% | -5.41% (inactive) | -1.64% (inactive)
7 | Nc1ccc(C(=O)O)c(O)c1 | 100 | 113% (inactive) | 100% (inactive) and 130% (inactive) | 105% (inactive) and 87.5% (inactive) | 78.2% (inactive) and 90.7% (inactive) | -28.9% (inactive) and 6.59% (inactive) | 107% and 84.1% | 78.2% and 90.7% | -1.82% (inactive) | 15.8% (inactive)
8 | CCCCc1c(O)nc(SCCN(C)C)n(-c2ccccc2)c1=O | 93.5 | 110% (inactive) | 93.5% (inactive) | 99.5% (inactive) | 102% (inactive) | 2.55% (inactive) | 99% | 102% | -1.18% (inactive) | 2.62% (inactive)
9 | COc1ccc(OC)c(C(=O)c2nc3c(n2O)CCCCC3)c1 | 78.5 | 122% (inactive) | 78.5% (inactive) | 99.9% (inactive) | 93.2% (inactive) | -4.37% (inactive) | 97.6% | 93.2% | -5.13% (inactive) | 0.98% (inactive)
10 | COc1cc(Br)cc(CN2CCN(C/C=C/c3ccccc3)CC2)c1O | 81 | 93.5% (inactive) | 81% (inactive) | 79.5% (inactive) | 93.2% (inactive) | 7.21% (inactive) | 86% | 93.2% | 0.93% (inactive) | 11.3% (inactive)
11 | Nc1sccc1C(=O)c1ccccc1 | 85.5 | 118% (inactive) | 85.5% (inactive) | 82.6% (inactive) | 88.5% (inactive) | -2.76% (inactive) | 91.2% | 88.5% | -1.87% (inactive) | -0.16% (inactive)
12 | COc1ccccc1-c1nc2n(n1)C(c1cccs1)C(C(=O)Nc1cccnc1)=C(C)N2 (stereo not given) | 83.5 | 95.5% (inactive) | 83.5% (inactive) | 97.9% (inactive) | 87.1% (inactive) | 0.115% (inactive) | 87% | 87.1% | -2.43% (inactive) | -4.92% (inactive)
13 | COc1ccc(NC(=O)CCS(=O)(=O)c2ccc(OC)cc2)cc1 | 96 | 104% (inactive) | 96% (inactive) | 94.8% (inactive) | 83.4% (inactive) | -9.78% (inactive) | 93.2% | 83.4% | -0.4% (inactive) | -7.26% (inactive)
14 | O=C(CCNC(=O)Cn1ccc2ccccc2c1=O)NCCN1CCc2ccccc2C1 | 118 | 98% (inactive) | 118% (inactive) | 87.3% (inactive) | 91.8% (inactive) | 0.755% (inactive) | 91% | 91.8% | -7.63% (inactive) | -8.18% (inactive)
15 | O=C(CSc1nccn1-c1cccc(Cl)c1)NC1CCCC1 | 95.5 | 86% (inactive) | 95.5% (inactive) | 95.5% (inactive) | 111% (inactive) | 10.3% (inactive) | 101% | 111% | 0.91% (inactive) | 14.1% (inactive)
16 | O=C1N=C(N2CCOCC2)CS1 | 108 | 110% (inactive) | 108% (inactive) | 103% (inactive) | 104% (inactive) | 5.3% (inactive) | 98.3% | 104% | -4.27% (inactive) | -1.45% (inactive)
17 | COc1cc(-c2nc(S(=O)(=O)c3ccccc3)c(N3CCOCC3)o2)cc(OC)c1OC | 82.5 | 86.5% (inactive) | 82.5% (inactive) | 97.7% (inactive) | 87.1% (inactive) | 14.8% (inactive) | 72.2% | 87.1% | -3.16% (inactive) | 12% (inactive)
18 | COc1cc2c(cc1NC(=O)COC(=O)Cn1cnc3ccccc31)oc1ccccc12 | 92 | 89% (inactive) | 92% (inactive) | 64.4% (inactive) | 80.8% (inactive) | -16.1% (inactive) | 96.9% | 80.8% | -1.87% (inactive) | -3.23% (inactive)
19 | C=CCn1c(C)cc(C(=O)CSc2nc3ccccc3c(=O)[nH]2)c1C | 90.5 | 92.5% (inactive) | 90.5% (inactive) | 61.5% (inactive) | 77.8% (inactive) | -4.06% (inactive) | 81.8% | 77.8% | 54.1% (active) | 37.6% (active)
20 | Cc1cc(=O)n(CC(C)C)c(O)c1C#N | 106 | 98% (inactive) | 106% (inactive) | 99.4% (inactive) | 104% (inactive) | 0.33% (inactive) | 104% | 104% | 0.53% (inactive) | 5.08% (inactive)
21 | CCOC(=O)c1[nH]c2ccccc2c1NC(=O)C(CC)CC | 98.5 | 99.5% (inactive) | 98.5% (inactive) | 80.8% (inactive) | 93.3% (inactive) | 13.9% (inactive) | 79.4% | 93.3% | -4.27% (inactive) | 5.5% (inactive)
22 | COC(=O)c1[nH]c2cc(OC)ccc2c1NC(=O)CCN1CCCCC1 | 85 | 114% (inactive) | 85% (inactive) | 116% (inactive) | 98.2% (inactive) | 2.35% (inactive) | 95.8% | 98.2% | -1.97% (inactive) | -4.43% (inactive)
23 | CCN(C(=O)c1cn(C)c(=O)c2cc(OC)c(OC)cc12)c1ccccc1C | 108 | 75% (inactive) | 108% (inactive) | 106% (inactive) | 98.2% (inactive) | 7.24% (inactive) | 91% | 98.2% | -0.54% (inactive) | -1.43% (inactive)
24 | Cc1cc(NCCN(C)C)n2nc(-c3cccs3)cc2n1 | 90 | 107% (inactive) | 90% (inactive) | 102% (inactive) | 92.6% (inactive) | 10.5% (inactive) | 82.1% | 92.6% | -4.8% (inactive) | -2.62% (inactive)
25 | CCCCCC1CC(CC(=O)O)C(=O)O1 (stereo not given) | 100 | 96% (inactive) | 100% (inactive) | 82.5% (inactive) | 104% (inactive) | 7.44% (inactive) | 96.2% | 104% | -4.87% (inactive) | 7.67% (inactive)
26 | COCCCNC(=O)C(Cc1ccccc1)NS(=O)(=O)c1ccc2c(c1)c(=O)n(C)c(=O)n2C (stereo not given) | 101 | 95.5% (inactive) | 101% (inactive) | 96.8% (inactive) | 89.2% (inactive) | 3.26% (inactive) | 85.9% | 89.2% | -2.63% (inactive) | -3.97% (inactive)
27 | CCOc1ccc(N2C(N)=NC(N)=NC2(C)C)cc1 | 92.5 | 85% (inactive) | 92.5% (inactive) | 101% (inactive) | 75.4% (inactive) | -26.6% (inactive) | 102% | 75.4% | -0.26% (inactive) | 12.1% (inactive)
28 | O=C(O)CCCC(=O)NCCc1ccncc1 | 98 | 89% (inactive) | 98% (inactive) | 97% (inactive) | 107% (inactive) | 7.97% (inactive) | 98.5% | 107% | -1.84% (inactive) | -1.27% (inactive)
29 | COc1ccc(N2CCN(C(c3cccs3)C(C)NC(=O)c3ccco3)CC2)cc1 (stereo not given) | 90 | 76.5% (inactive) | 90% (inactive) | 82.1% (inactive) | 86.3% (inactive) | -4.01% (inactive) | 90.3% | 86.3% | -4.53% (inactive) | -0.16% (inactive)
